Experimental data from PMC5508980 (Molecular nutrition & food research, 2017).

Legend:
Class I HDAC = test: HDAC activity assay, class I substrate, bovine heart tissue lysate; assay type: biochemical; details: 2 hours treatment
Method in brief: (§1)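 Bovine heart lysate prepared in PBS pH 7.4 with 0.5% Triton X-100, 300 mM NaCl and protease/phosphatase inhibitors, then clarified; 30 µg protein/well in PBS. Test compound at semi-log increasing concentrations for 2 h, then class-specific AMC-acyl-lysine substrate (1 mM DMSO stock) for 2 h at 37 °C.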

recombinant HDAC1 = recombinant HDAC1 (Homo sapiens, UniProt Q13547); test: Recombinant HDAC activity assay; assay type: biochemical; details: for % HDAC activity, Class I HDACs, 1: recombinant protein incubated with 50 µM compound, 2 hrs
recombinant HDAC2 = recombinant HDAC2 (Homo sapiens, UniProt Q92769); test: Recombinant HDAC activity assay; assay type: biochemical; details: recombinant protein incubated with 50 µM compound, 2 hrs
recombinant HDAC3 = recombinant HDAC3 (Homo sapiens, UniProt O15379); test: Recombinant HDAC activity assay; assay type: biochemical; details: for % HDAC activity, Class I HDACs, 3: recombinant protein incubated with 50 µM compound, 2 hrs
recombinant HDAC8 = target: T1, recombinant HDAC8 (Homo sapiens, UniProt Q9BY41); test: Recombinant HDAC activity assay; assay type: biochemical; details: for % HDAC activity, Class I HDACs, 8: recombinant protein incubated with 50 µM compound, 2 hrs
T1 sequence (Q9BY41 1-377): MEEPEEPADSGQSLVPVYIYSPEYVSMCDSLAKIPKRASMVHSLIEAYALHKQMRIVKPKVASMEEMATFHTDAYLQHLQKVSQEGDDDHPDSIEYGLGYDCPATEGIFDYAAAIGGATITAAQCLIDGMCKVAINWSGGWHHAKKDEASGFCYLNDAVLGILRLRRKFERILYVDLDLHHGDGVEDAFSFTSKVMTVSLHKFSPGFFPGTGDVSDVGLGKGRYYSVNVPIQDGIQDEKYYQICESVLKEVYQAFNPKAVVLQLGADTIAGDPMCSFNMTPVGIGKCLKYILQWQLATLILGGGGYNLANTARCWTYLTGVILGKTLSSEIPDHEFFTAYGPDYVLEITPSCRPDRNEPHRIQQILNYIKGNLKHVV

recombinant HDAC7 = target: T2, recombinant HDAC7 (Homo sapiens, UniProt Q8WUI4); test: Recombinant HDAC activity assay; assay type: biochemical; details: recombinant protein incubated with 50 µM compound, 2 hrs
T2 sequence (Q8WUI4 1-952): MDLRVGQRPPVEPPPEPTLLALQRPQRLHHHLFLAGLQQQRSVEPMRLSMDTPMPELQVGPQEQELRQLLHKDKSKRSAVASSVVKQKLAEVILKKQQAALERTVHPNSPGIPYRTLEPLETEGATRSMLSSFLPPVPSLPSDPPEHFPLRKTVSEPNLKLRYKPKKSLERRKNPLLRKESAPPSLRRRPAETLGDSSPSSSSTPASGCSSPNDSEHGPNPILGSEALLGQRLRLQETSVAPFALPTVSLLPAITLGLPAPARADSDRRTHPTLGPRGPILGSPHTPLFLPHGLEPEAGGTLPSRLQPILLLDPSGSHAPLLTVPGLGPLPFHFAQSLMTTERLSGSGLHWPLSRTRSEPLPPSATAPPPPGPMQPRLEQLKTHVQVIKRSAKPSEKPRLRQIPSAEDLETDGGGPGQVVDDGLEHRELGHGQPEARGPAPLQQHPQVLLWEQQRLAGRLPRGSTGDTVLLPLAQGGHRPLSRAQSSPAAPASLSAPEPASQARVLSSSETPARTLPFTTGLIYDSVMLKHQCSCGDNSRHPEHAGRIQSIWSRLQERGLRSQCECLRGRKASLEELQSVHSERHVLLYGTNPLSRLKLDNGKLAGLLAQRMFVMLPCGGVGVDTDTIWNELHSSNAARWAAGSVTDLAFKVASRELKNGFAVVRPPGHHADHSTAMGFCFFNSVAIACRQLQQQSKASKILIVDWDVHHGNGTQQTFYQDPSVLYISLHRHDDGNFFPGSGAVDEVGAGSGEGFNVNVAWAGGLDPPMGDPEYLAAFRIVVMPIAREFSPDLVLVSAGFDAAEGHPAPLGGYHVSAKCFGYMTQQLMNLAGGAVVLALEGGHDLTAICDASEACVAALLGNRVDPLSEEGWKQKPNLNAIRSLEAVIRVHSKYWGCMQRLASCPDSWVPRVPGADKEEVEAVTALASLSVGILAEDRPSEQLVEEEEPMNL

recombinant HDAC4 = recombinant HDAC4 (Homo sapiens, UniProt P56524); test: Recombinant HDAC activity assay; assay type: biochemical
recombinant HDAC5 = recombinant HDAC5 (Homo sapiens, UniProt Q9UQL6); test: Recombinant HDAC activity assay; assay type: biochemical
recombinant HDAC9 = recombinant HDAC9 (Homo sapiens, UniProt Q9UKV0); test: Recombinant HDAC activity assay; assay type: biochemical
recombinant HDAC10 = target: T3, recombinant HDAC10 (Homo sapiens, UniProt Q969S8); test: Recombinant HDAC activity assay; assay type: biochemical
T3 sequence (Q969S8 1-669): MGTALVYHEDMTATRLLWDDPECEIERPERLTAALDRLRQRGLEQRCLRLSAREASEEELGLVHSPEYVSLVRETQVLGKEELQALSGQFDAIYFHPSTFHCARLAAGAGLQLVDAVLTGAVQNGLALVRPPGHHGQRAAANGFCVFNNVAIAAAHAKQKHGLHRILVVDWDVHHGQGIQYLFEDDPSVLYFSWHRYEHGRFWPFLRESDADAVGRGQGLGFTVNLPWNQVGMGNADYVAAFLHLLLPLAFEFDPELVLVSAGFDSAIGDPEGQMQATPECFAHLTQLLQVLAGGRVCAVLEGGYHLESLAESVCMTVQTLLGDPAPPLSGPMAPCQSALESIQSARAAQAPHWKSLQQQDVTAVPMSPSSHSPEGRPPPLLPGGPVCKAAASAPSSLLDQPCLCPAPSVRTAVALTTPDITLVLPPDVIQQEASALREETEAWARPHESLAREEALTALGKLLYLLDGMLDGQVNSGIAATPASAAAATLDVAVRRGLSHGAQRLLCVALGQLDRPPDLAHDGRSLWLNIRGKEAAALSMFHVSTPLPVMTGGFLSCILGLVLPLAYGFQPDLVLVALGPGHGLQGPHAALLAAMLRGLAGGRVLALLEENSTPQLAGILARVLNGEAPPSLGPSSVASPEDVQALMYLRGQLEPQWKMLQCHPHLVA

[1] = test system: HDAC activity in bovine cardiac tissue; test: Natural product library screen with class-selective HDAC substrates; assay type: biochemical; details: 2 hours treatment
Method in brief: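 The screen covered 131 natural compounds against bovine cardiac tissue lysate at 30 µg protein/well in PBS (pH 7.4 lysis buffer with Triton X-100 and NaCl). Test compound for 2 h, then separate class I, IIa or IIb fluorogenic acyl-lysine-AMC substrates for 2 h at 37 °C. Developer (Triton X-100, 3 µM TSA, 0.75 mg/ml trypsin) for 20 min; fluorescence read at 360/460 nm.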

H9c2 cells = test: Acetyl-H3K9/14 immunoblot of whole cell extract; assay type: cell-based, rat; details: H9c2 myocytes, 50 µM, 2 hours
Method in brief: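 H9c2 cells were grown in DMEM with 10% FBS and treated at 90% confluence for 2 h with test compound or DMSO, with TSA as positive control. Washed in ice-cold PBS, lysed in PBS pH 7.4 with 0.5% Triton X-100 and 300 mM NaCl plus inhibitors, sonicated and clarified. SDS-PAGE, nitrocellulose, acetyl-H3K9/14 and total H3 antibodies, chemiluminescence; densitometry; ANOVA with Tukey.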

Class IIb HDAC = test: HDAC activity assay, class IIb substrate, bovine heart tissue lysate; assay type: biochemical; details: 2 hours treatment
Method in brief: as §1

Class IIa HDAC = test: HDAC activity assay, class IIa substrate, bovine heart tissue lysate; assay type: biochemical; details: 2 hours treatment
Method in brief: as §1

recombinant HDAC6 = target: T4, recombinant HDAC6 (Homo sapiens, UniProt Q9UBN7); test: Recombinant HDAC activity assay; assay type: biochemical; details: recombinant protein incubated with 50 µM compound, 2 hrs
T4 sequence (Q9UBN7 1-1215): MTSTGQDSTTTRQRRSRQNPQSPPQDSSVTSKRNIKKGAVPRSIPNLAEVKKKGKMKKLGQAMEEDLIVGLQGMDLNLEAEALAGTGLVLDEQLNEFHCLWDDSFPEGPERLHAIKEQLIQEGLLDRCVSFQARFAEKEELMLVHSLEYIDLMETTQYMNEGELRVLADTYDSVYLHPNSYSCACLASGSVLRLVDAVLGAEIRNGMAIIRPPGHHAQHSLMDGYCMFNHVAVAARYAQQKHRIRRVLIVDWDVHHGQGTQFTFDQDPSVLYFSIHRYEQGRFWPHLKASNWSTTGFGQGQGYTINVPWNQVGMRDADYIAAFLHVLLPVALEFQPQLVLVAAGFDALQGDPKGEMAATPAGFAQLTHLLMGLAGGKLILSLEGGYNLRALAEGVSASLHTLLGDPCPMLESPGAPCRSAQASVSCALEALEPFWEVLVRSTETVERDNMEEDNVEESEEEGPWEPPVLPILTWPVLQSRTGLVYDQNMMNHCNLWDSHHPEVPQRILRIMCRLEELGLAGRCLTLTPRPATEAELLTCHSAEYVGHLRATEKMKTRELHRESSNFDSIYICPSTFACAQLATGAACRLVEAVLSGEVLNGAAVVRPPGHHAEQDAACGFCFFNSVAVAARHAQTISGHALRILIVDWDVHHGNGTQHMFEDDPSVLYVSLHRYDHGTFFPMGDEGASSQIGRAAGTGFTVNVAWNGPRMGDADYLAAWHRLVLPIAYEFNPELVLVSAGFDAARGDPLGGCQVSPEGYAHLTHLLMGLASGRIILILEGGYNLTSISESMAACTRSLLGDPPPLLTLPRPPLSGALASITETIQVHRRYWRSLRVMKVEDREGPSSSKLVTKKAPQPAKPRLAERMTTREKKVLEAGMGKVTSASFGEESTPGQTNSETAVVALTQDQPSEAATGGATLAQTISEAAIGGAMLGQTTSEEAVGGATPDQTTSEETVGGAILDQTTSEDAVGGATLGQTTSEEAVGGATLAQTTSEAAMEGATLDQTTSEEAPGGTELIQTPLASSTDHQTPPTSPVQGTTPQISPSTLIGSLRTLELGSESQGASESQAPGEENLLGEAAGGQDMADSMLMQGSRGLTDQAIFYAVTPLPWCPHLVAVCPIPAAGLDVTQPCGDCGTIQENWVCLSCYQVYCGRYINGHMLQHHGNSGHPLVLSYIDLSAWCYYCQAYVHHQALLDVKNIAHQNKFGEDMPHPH

[2] = recombinant protein incubated with 50 µM compound, 2 hrs

recombinant HDAC3, sequence (O15379 whole entry): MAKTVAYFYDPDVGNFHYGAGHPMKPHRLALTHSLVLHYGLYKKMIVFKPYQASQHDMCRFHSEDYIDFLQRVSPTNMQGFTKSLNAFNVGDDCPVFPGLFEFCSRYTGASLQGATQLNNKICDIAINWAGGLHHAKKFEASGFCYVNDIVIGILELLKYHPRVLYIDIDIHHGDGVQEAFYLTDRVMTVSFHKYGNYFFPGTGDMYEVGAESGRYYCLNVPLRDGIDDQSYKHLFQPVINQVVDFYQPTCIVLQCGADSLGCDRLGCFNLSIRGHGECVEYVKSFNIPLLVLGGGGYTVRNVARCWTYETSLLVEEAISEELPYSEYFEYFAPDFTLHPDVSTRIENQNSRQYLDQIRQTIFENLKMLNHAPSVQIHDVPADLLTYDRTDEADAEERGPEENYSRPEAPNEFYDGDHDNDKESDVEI
recombinant HDAC3, sequence (Q9Y618 395-489 partner limits assumed): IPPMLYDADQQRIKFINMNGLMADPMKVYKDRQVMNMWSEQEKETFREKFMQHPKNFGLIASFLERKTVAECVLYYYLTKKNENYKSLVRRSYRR
recombinant HDAC1, sequence (Q13547 whole entry): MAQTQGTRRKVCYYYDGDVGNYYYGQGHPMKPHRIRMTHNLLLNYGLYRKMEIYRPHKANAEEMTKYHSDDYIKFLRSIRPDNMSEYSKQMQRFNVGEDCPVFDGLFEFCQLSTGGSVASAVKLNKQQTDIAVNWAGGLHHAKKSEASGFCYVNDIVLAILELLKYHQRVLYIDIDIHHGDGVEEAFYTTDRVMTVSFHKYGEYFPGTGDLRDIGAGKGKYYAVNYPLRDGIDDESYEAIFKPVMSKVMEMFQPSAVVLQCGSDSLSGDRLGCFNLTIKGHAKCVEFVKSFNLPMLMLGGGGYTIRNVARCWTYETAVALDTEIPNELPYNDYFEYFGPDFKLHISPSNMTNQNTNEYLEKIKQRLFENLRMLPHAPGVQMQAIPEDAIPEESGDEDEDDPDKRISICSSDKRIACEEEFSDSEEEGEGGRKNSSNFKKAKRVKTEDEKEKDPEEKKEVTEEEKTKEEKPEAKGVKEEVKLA
recombinant HDAC5, sequence (Q9UQL6 whole entry): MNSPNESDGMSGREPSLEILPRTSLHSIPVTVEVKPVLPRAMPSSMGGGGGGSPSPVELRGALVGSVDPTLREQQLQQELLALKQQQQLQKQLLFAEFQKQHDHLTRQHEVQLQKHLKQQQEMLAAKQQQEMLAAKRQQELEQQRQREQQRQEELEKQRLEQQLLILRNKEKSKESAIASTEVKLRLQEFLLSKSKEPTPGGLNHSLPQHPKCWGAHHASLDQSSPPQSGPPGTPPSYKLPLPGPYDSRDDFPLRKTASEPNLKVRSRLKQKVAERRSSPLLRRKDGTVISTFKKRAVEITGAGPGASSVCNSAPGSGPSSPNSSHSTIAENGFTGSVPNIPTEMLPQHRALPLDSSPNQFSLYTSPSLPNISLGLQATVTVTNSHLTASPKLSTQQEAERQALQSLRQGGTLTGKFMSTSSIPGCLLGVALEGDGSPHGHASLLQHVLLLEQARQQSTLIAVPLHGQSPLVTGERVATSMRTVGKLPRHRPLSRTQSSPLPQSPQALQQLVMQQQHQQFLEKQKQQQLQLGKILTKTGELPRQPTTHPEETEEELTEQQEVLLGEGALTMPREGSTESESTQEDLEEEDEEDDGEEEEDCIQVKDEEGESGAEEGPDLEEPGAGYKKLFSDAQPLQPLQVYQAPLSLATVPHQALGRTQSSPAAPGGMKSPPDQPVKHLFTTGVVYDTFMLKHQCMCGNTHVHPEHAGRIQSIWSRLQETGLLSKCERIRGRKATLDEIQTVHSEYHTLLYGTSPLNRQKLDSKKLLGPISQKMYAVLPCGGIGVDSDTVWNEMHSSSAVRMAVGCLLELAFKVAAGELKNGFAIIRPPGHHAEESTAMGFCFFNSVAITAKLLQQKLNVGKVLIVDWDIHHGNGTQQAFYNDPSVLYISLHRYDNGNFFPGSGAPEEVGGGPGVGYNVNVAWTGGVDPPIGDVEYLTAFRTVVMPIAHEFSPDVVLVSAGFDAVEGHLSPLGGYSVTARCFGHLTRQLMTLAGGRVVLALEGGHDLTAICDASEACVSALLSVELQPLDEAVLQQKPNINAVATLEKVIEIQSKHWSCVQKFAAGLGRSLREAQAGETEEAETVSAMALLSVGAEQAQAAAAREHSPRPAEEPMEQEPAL
recombinant HDAC4, sequence (P56524 whole entry): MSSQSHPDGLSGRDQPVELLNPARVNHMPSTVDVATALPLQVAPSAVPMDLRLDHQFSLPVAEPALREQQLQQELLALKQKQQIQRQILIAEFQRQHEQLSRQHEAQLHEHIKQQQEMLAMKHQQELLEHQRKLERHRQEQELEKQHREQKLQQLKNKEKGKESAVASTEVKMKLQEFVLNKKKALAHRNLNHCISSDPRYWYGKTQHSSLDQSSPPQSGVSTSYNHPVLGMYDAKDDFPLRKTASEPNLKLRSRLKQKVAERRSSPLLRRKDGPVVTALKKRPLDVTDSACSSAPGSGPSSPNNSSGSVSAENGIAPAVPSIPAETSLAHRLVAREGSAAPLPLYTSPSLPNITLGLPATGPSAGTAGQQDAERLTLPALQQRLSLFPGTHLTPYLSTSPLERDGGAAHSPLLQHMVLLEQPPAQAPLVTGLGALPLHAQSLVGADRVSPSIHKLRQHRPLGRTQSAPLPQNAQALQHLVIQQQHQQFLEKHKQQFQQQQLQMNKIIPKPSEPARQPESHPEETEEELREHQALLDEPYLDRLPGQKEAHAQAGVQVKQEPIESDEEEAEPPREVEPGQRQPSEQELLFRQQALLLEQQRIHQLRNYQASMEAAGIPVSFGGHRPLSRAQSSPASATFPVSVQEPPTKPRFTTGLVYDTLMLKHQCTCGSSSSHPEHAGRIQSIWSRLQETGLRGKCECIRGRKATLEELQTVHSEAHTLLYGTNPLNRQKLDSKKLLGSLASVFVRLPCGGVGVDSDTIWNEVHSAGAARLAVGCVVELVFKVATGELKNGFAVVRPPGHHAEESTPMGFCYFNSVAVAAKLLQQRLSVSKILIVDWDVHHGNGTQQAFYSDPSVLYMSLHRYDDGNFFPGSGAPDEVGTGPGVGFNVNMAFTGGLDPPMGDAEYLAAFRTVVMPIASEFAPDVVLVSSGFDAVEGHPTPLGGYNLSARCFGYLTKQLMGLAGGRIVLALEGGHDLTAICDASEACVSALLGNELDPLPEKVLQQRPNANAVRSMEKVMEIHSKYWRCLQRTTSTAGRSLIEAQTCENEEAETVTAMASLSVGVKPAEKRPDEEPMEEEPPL
recombinant HDAC9, sequence (Q9UKV0 whole entry): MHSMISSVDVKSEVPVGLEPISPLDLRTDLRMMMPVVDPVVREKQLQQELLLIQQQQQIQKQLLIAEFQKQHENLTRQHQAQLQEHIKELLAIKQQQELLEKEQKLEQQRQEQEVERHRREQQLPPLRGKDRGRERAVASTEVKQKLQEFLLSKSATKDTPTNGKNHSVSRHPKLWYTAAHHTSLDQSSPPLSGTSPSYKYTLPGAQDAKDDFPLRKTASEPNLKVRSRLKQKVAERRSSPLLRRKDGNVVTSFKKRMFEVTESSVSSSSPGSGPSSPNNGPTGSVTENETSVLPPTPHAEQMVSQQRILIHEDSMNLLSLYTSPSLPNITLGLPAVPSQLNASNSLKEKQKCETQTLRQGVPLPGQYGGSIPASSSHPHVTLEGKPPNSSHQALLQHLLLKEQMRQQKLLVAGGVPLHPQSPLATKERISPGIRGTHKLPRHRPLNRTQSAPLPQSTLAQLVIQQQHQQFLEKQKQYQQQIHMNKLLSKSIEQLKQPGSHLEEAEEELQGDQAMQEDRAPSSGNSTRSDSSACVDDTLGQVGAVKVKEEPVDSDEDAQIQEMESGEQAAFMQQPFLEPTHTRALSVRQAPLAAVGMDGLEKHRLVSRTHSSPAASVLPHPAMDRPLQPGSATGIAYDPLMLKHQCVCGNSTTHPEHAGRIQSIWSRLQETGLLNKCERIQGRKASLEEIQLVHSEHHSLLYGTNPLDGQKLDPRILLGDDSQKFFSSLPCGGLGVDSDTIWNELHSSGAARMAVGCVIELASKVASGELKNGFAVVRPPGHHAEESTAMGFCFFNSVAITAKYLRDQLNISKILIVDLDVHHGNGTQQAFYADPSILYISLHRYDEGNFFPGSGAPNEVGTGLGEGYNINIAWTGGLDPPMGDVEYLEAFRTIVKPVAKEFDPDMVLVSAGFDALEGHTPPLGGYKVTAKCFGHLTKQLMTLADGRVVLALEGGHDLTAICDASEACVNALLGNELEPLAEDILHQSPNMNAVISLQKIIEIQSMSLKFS
recombinant HDAC2, sequence (Q92769 whole entry): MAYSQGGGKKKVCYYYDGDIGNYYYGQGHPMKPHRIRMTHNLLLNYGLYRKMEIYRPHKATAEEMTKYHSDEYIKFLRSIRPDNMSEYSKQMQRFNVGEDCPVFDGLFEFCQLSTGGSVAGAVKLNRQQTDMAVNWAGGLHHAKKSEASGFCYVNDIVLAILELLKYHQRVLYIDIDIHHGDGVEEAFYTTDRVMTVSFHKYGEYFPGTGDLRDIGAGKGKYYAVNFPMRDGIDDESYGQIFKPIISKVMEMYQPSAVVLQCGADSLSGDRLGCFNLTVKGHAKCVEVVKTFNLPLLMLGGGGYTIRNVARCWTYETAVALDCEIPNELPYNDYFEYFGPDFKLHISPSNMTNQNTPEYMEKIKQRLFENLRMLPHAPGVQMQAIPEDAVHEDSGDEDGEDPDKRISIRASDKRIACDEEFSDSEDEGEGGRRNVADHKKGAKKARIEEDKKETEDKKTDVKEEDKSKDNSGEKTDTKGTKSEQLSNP

`COc1cc2c(cc1OC)-c1cc3ccc(OC)c(OC)c3c[n+]1CC2` [Palmatine] was tested, and the “class I HDAC activity, effect in words” value (Class I HDAC) was “only inhibit class I HDAC activity”, the “% HDAC activity, Class I HDACs, 1” value (recombinant HDAC1) was 44.8% and the “% HDAC activity, Class I HDACs, 2” value (recombinant HDAC2) was 17.5%. The “% HDAC activity, Class I HDACs, 3” value (recombinant HDAC3) was 47.1%, the “% HDAC activity, Class I HDACs, 8” value (recombinant HDAC8) was 40.9% and the “% HDAC activity, Class IIa HDACs, 7” value (recombinant HDAC7) was “-”.
In the case of `O=c1c(O)c(-c2ccc(O)c(O)c2)oc2cc(O)cc(O)c12` [Quercetin dihydrate], the remaining activity at 50 µM (recombinant HDAC1; 2 h, read-out: % HDAC activity, Class I HDACs, 1) is reported as 72.7%, the remaining activity at 50 µM (recombinant HDAC3; 2 h, read-out: % HDAC activity, Class I HDACs, 3) is reported as 63.6% and the remaining activity at 50 µM (recombinant HDAC8; 2 h, read-out: % HDAC activity, Class I HDACs, 8) is reported as 64%. The remaining activity at 50 µM (recombinant HDAC4; 2 h, read-out: % HDAC activity, Class IIa HDACs, 4) was 89.8%, the remaining activity at 50 µM (recombinant HDAC5; 2 h, read-out: % HDAC activity, Class IIa HDACs, 5) was 78.2% and the “% HDAC activity, Class IIa HDACs, 7” value (recombinant HDAC7) was “-”. The remaining activity at 50 µM (recombinant HDAC9; 2 h, read-out: % HDAC activity, Class IIa HDACs, 9) was 70.8%, the remaining activity at 50 µM (recombinant HDAC10; 2 h, read-out: % HDAC activity, Class IIb HDACs, 10) was 68% and the “catalytic HDAC activity across class I, IIa and IIb substrates, effect in words” value [1] was “dose-dependent pan-HDAC inhibition”. The “acetylation of histone 3 on lysine 9/14 (Ac-H3 K9/14) via immunoblot” value (H9c2 cells) was “increased”.
With `CN1CCc2c(c3ccccc3n2Cc2ccc(C(=O)NO)cc2)C1` [TubA, Tubastatin A, reference compound] the “class IIb HDAC activity, effect in words” value (Class IIb HDAC) was “only inhibited class IIb HDAC activity”.
With DPAH the “class IIa HDAC activity, effect in words” value (Class IIa HDAC) was “only inhibited class IIa HDAC activity”.
In the case of Myricitrin, the “% HDAC activity, Class I HDACs, 1” value (recombinant HDAC1) is reported as 75.1%, the “% HDAC activity, Class I HDACs, 3” value (recombinant HDAC3) is reported as 67.7% and the “% HDAC activity, Class I HDACs, 8” value (recombinant HDAC8) is reported as 65.4%. For the same molecule, the “% HDAC activity, Class IIa HDACs, 4” value (recombinant HDAC4; [2]) was 93.5%, the “% HDAC activity, Class IIa HDACs, 5” value (recombinant HDAC5; [2]) was 68.3% and the “% HDAC activity, Class IIa HDACs, 7” value (recombinant HDAC7) was “-”. For the same molecule, the “% HDAC activity, Class IIa HDACs, 9” value (recombinant HDAC9; [2]) was 69.3%, the “% HDAC activity, Class IIb HDACs, 6” value (recombinant HDAC6) was 87.2% and the “% HDAC activity, Class IIb HDACs, 10” value (recombinant HDAC10; [2]) was 67.0%.
